# Experimental data as given in ChEMBL document CHEMBL3525963, “Tissue distribution and elimination of [14C]apixaban in rats” (Drug Metab Dispos, 2011).
# Legend:
# Conditions in all cases: in vivo
# Rattus norvegicus [1] = assay: Biodistribution in male Sprague-Dawley rat pituitary gland at 5 mg/kg, po administered as single dose measured after 0.5 hrs; type: ADME, organism-based; set-up: dose 5 mg/kg, dosed compound name [14C]-apixaban, route oral
# Spleen [2] = assay: Biodistribution in male Sprague-Dawley rat spleen at 5 mg/kg, po administered as single dose measured after 0.5 hrs; type: ADME, organism-based; set-up: dose 5 mg/kg, dosed compound name [14C]-apixaban, route oral
# Procedure, shortened: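 [14C]apixaban (1.0 mg/mL, 20 μCi/mL) in 0.5% Tween 80 in Labrafil, given by oral gavage at 100 μCi/kg to male rats (225-252 g) fasted overnight through 4 h post-dose. One rat per time point. Carcasses frozen in hexane/dry ice and cut into 40 µm sagittal sections. QWBA read on phosphor plates against [14C]glucose standards, reported as µg eq/g. LLOQ 0.037 µg eq/g.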
# Rattus norvegicus [3] = assay: Biodistribution in male Sprague-Dawley rat brown fat at 5 mg/kg, po administered as single dose measured after 8 hrs; type: ADME, organism-based, Brown adipose tissue; set-up: dose 5 mg/kg, dosed compound name [14C]-apixaban, route oral
# Procedure, shortened: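 Fasted male rats, 225-252 g, received [14C]apixaban by single oral gavage at 100 μCi/kg in 0.5% Tween 80/Labrafil. One rat was killed per time point and the carcass frozen. Tissue radioactivity was quantified by QWBA (40 µm sagittal sections, phosphor plate, [14C]glucose calibration) as µg eq apixaban/g, with LLOQ 0.037 μg eq/g.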
# Rattus norvegicus [4] = assay: Biodistribution in male Sprague-Dawley rat brown fat at 5 mg/kg, po administered as single dose measured after 24 hrs; type: ADME, organism-based, Brown adipose tissue; set-up: dose 5 mg/kg, dosed compound name [14C]-apixaban, route oral
# Procedure, shortened: (§1)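 Fasted male SD rats (225-252 g) each received one oral gavage dose of [14C]apixaban, 5 mg/kg (100 μCi/kg), in 0.5% Tween 80/Labrafil vehicle. One rat was killed per time point, from 0.5 to 168 h. Frozen carcasses were cut into 40 µm sagittal whole-body sections and read by QWBA phosphor imaging against [14C]glucose calibrants. Results are in µg apixaban eq/g; BLQ <0.037 µg eq/g.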
# Adrenal gland [5] = assay: Biodistribution in female Sprague-Dawley rat adrenal gland at 5 mg/kg, po administered as single dose measured after 24 hrs; type: ADME, organism-based; set-up: dose 5 mg/kg, dosed compound name [14C]-apixaban, route oral
# Procedure, shortened: (§2)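 Quantitative whole-body autoradiography was run after a single 5 mg/kg (100 μCi/kg) oral gavage to fasted female or pregnant SD rats, one rat per time point. Carcasses were frozen in hexane/dry ice, and 40 µm sagittal sections were dried at −20°C for at least 48 h. Sections were exposed to a phosphor plate alongside [14C]glucose standards (0.001–6.5 µCi/g). Results are µg eq/g, with LLOQ 0.037 µg eq/g.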
# Harderian gland [6] = assay: Biodistribution in male Sprague-Dawley rat harderian gland at 5 mg/kg, po administered as single dose measured after 72 hrs; type: ADME, organism-based; set-up: dose 5 mg/kg, dosed compound name [14C]-apixaban, route oral; procedure, shortened: as §1
# Rattus norvegicus [7] = assay: Biodistribution in male Sprague-Dawley rat salivary gland at 5 mg/kg, po administered as single dose measured after 4 hrs; type: ADME, organism-based; set-up: dose 5 mg/kg, dosed compound name [14C]-apixaban, route oral
# Rattus norvegicus [8] = assay: Biodistribution in fetal brain of pregnant Sprague-Dawley rat at 5 mg/kg, po administered as single dose measured after 8 hrs; type: ADME, organism-based; set-up: dose 5 mg/kg, dosed compound name [14C]-apixaban, route oral
# Procedure, shortened: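 Pregnant SD rats received a single oral gavage of [14C]apixaban at 5 mg/kg (100 μCi/kg; 1.0 mg/mL, 20 μCi/mL in 0.5% Tween 80/Labrafil) after fasting, one dam per time point. Frozen carcasses were cut into 40 µm sagittal sections and read by phosphor-imaging QWBA against [14C]glucose standards. Fetal tissue radioactivity is reported as µg eq/g, with LLOQ 0.037 µg eq/g.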
# Heart = assay: Biodistribution in female Sprague-Dawley rat heart at 5 mg/kg, po administered as single dose measured after 0.5 hrs; type: ADME, organism-based; set-up: dose 5 mg/kg, dosed compound name [14C]-apixaban, route oral
# Procedure, shortened: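 [¹⁴C]Apixaban given by oral gavage at 5 mg/kg (100 μCi/kg) in 0.5% Tween 80 in Labrafil (1.0 mg/mL dosing solution) to rats fasted overnight through 4 h post-dose. One rat per time point; carcass frozen in hexane/dry ice. Quantitative whole-body autoradiography used 40 µm sagittal sections and a phosphor imaging plate calibrated with [¹⁴C]glucose standards (0.001–6.5 μCi/g). Read-out in µg eq apixaban/g; LLOQ 0.037 μg eq/g.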
# Blood [9] = assay: AUC (0 to infinity) in pregnant Sprague-Dawley rat blood at 5 mg/kg, po administered as single dose; type: ADME, organism-based; set-up: time infinity, dose 5 mg/kg, dosed compound name [14C]-apixaban, route oral
# [10] = Drug level in lactating Sprague-Dawley rat milk at 5 mg/kg, po administered as single dose after 12 hrs; type: ADME, organism-based; set-up: dose 5 mg/kg, dosed compound name [14C]-apixaban, route oral
# Blood [11] = assay: Cmax in pregnant Sprague-Dawley rat blood at 5 mg/kg, po administered as single dose; type: ADME, organism-based; set-up: dose 5 mg/kg, dosed compound name [14C]-apixaban, route oral
# Procedure, shortened: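 Fasted male, female or pregnant SD rats received a single oral gavage of 5 mg/kg (100 μCi/kg) in 0.5% Tween 80/Labrafil. One rat was killed per time point, up to 168 h (48 h for pregnant). Blood was collected into K3EDTA. Blood radioactivity came from autoradiogram or LSC data, and Cmax was taken from the concentration-time profile.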
# Muscle tissue = assay: Biodistribution in female Sprague-Dawley rat muscle at 5 mg/kg, po administered as single dose measured after 72 hrs; type: ADME, organism-based; set-up: dose 5 mg/kg, dosed compound name [14C]-apixaban, route oral; procedure, shortened: as §2
# Harderian gland [12] = assay: Biodistribution in pregnant Sprague-Dawley rat harderian gland at 5 mg/kg, po administered as single dose measured after 4 hrs; type: ADME, organism-based; set-up: dose 5 mg/kg, dosed compound name [14C]-apixaban, route oral
# Liver = assay: Biodistribution in pregnant Sprague-Dawley rat liver at 5 mg/kg, po administered as single dose measured after 4 hrs; type: ADME, organism-based; set-up: dose 5 mg/kg, dosed compound name [14C]-apixaban, route oral
# Procedure, shortened: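 Fasted pregnant SD rats (n=6, 270-319 g) each received one oral gavage dose of [14C]apixaban, 5 mg/kg (100 μCi/kg), in 0.5% Tween 80/Labrafil. One rat was killed at each of 0.5, 1, 4, 8, 24 and 48 h. Carcasses were frozen in hexane/dry ice, cut into 40 µm sagittal sections, exposed to phosphor plates and quantified against [14C]glucose standards as µg eq/g. LLOQ was 0.037 µg eq/g.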
# Rattus norvegicus [13] = assay: Biodistribution in pregnant Sprague-Dawley rat amnion at 5 mg/kg, po administered as single dose measured after 4 hrs; type: ADME, organism-based; set-up: dose 5 mg/kg, dosed compound name [14C]-apixaban, route oral
# Rattus norvegicus [14] = assay: Biodistribution in fetal blood of pregnant Sprague-Dawley rat at 5 mg/kg, po administered as single dose measured after 4 hrs; type: ADME, organism-based; set-up: dose 5 mg/kg, dosed compound name [14C]-apixaban, route oral
# Procedure, shortened: (§3)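 Pregnant rats, 270-319 g and fasted overnight, received [14C]apixaban by oral gavage at 100 μCi/kg in 0.5% Tween 80/Labrafil. One dam per time point was euthanized and frozen in hexane/dry ice. Fetal tissue radioactivity was measured by QWBA on 40 µm sagittal sections calibrated with [14C]glucose standards. Values are in µg eq/g, with LLOQ 0.037 μg eq/g.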
# Harderian gland [15] = assay: Biodistribution in pregnant Sprague-Dawley rat harderian gland at 5 mg/kg, po administered as single dose measured after 0.5 hrs; type: ADME, organism-based; set-up: dose 5 mg/kg, dosed compound name [14C]-apixaban, route oral
# Rattus norvegicus [16] = assay: Biodistribution in pregnant Sprague-Dawley rat salivary gland at 5 mg/kg, po administered as single dose measured after 0.5 hrs; type: ADME, organism-based; set-up: dose 5 mg/kg, dosed compound name [14C]-apixaban, route oral
# Adrenal gland [17] = assay: Biodistribution in pregnant Sprague-Dawley rat adrenal gland at 5 mg/kg, po administered as single dose measured after 1 hr; type: ADME, organism-based; set-up: dose 5 mg/kg, dosed compound name [14C]-apixaban, route oral
# Rattus norvegicus [18] = assay: Biodistribution in pregnant Sprague-Dawley rat salivary gland at 5 mg/kg, po administered as single dose measured after 1 hr; type: ADME, organism-based; set-up: dose 5 mg/kg, dosed compound name [14C]-apixaban, route oral
# Spleen [19] = assay: Biodistribution in pregnant Sprague-Dawley rat spleen at 5 mg/kg, po administered as single dose measured after 1 hr; type: ADME, organism-based; set-up: dose 5 mg/kg, dosed compound name [14C]-apixaban, route oral
# Rattus norvegicus [20] = assay: Biodistribution in pregnant Sprague-Dawley rat amnion at 5 mg/kg, po administered as single dose measured after 1 hr; type: ADME, organism-based; set-up: dose 5 mg/kg, dosed compound name [14C]-apixaban, route oral
# Rattus norvegicus [21] = assay: Biodistribution in fetal kidney of pregnant Sprague-Dawley rat at 5 mg/kg, po administered as single dose measured after 1 hr; type: ADME, organism-based; set-up: dose 5 mg/kg, dosed compound name [14C]-apixaban, route oral; procedure, shortened: as §3
smiles,measurement,setting,value
COc1ccc(-n2nc(C(N)=O)c3c2C(=O)N(c2ccc(N4CCCC[14C]4=O)cc2)CC3)cc1,Radiolabel recovery,Rattus norvegicus [1],0.26 ugequiv/g
same,Radiolabel recovery,Spleen [2],0.18 ugequiv/g
same,Radiolabel recovery,Rattus norvegicus [3],0.07 ugequiv/g
same,Radiolabel recovery,Rattus norvegicus [4],Not sampled as not visualised in autoradiograph
same,Radiolabel recovery,Adrenal gland [5],Not detected assumed BLQ
same,Radiolabel recovery,Harderian gland [6],Not detected assumed BLQ
same,Radiolabel recovery,Rattus norvegicus [7],0.54 ugequiv/g
same,Radiolabel recovery,Rattus norvegicus [8],< 0.037 ugequiv/g
same,Radiolabel recovery,Heart,0.37 ugequiv/g
same,AUC,Blood [9],7200 ngequiv.hr/g
same,Radiolabel recovery,[10],3.61 µg/mL
same,Cmax,Blood [11],1440 ngequiv/g
same,Radiolabel recovery,Muscle tissue,Not detected assumed BLQ
same,Radiolabel recovery,Harderian gland [12],1.1 ugequiv/g
same,Radiolabel recovery,Liver,6.13 ugequiv/g
same,Radiolabel recovery,Rattus norvegicus [13],11.24 ugequiv/g
same,Radiolabel recovery,Rattus norvegicus [14],0.51 ugequiv/g
same,Radiolabel recovery,Harderian gland [15],1 ugequiv/g
same,Radiolabel recovery,Rattus norvegicus [16],0.73 ugequiv/g
same,Radiolabel recovery,Adrenal gland [17],1.9 ugequiv/g
same,Radiolabel recovery,Rattus norvegicus [18],0.95 ugequiv/g
same,Radiolabel recovery,Spleen [19],0.51 ugequiv/g
same,Radiolabel recovery,Rattus norvegicus [20],2.12 ugequiv/g
same,Radiolabel recovery,Rattus norvegicus [21],0.2 ugequiv/g
